Assays:
[1] = test system: Multiple myeloma cancer stem cell; experiment: Antiproliferative activity against human multiple myeloma cancer stem cells after 72 hrs by MTT assay; format: functional, cell-based
Procedure, shortened: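 MM-CSCs plated at 5000 cells/well and allowed to adhere 24 h, then exposed to 0–10 μM WFA for 72 h. MTT added for 2 h. Growth taken as absorbance relative to vehicle-control wells ×100. IC50 fitted from at least five concentrations; mean of three independent experiments ± SEM.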

[2] = Antiproliferative activity against human […] cells after 72 hrs by XTT assay; format: functional, cell-based
Procedure, shortened: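 RPMI 8226 cells in RPMI 1640 with 10% FBS, plated at 15 000 cells/well and treated immediately with 0–10 μM WFA for 72 h. XTT added for 4 h. Growth as absorbance relative to vehicle control ×100. IC50 fitted from at least five concentrations; mean of three independent experiments ± SEM.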

Row | Structure (SMILES) | IC50 [1] [nM] | IC50 [2] [nM]
1 | C[C@@H]1C[C@H]2[C@@H]3CCC4=CC(=O)C=C[C@]4(C)[C@@]3(F)[C@@H](O)C[C@]2(C)[C@@]1(O)C(=O)CO [DEXAMETHASONE] | > 100000 | 7.8
2 | CC(C)C[C@H](NC(=O)[C@H](Cc1ccccc1)NC(=O)c1cnccn1)B(O)O [BORTEZOMIB] | 8.4 | 3.6

From ChEMBL document CHEMBL4138044, “Withaferin A induces cell death and differentiation in multiple myeloma cancer stem cells” (Medchemcomm, 2017)
